The values that follow come from PMC5061631 (Cell metabolism, 2016).

The subject of one experiment is site IQ. Conditions: ref Orr et al., 2013; cited from earlier work.
The test system of experiment [1] is site IQ of mitochondrial respiratory complex I. Format: biochemical, rat. Conditions: for IC50: read-out: IC50 against superoxide-H2O2 production from site IQ, isolated rat skeletal muscle mitochondria. In a few lines:
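Freshly isolated rat skeletal muscle mitochondria, in the high-throughput screen run in 1,536-well format with library compounds at 10 µM. H2O2 was detected by Amplex UltraRed, which horseradish peroxidase oxidises to fluorescent resorufin. Data were normalised to the plate median signal, and rotenone was included on every plate as the positive site IQ inhibitor.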

The subject of a further experiment is intestinal stem cells. Kind of experiment: In vivo stem cell proliferation assays in Drosophila intestine. Details: species or system Drosophila melanogaster. As to conditions: dietary, 800 nM; 50 µM tunicamycin. In a few lines: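 Tunicamycin model: w;esgGal4,UAS-GFP virgins were crossed to Oregon Red males. Six-day-old offspring were starved 4 hr, fed 24 hr on 5% sucrose with 0.8% DMSO plus test compound, starved 1 hr, then given the same food with 50 µM tunicamycin for 24 hr. Adult female intestines were fixed and immunostained for phospho-histone H3, and positive cells were counted manually.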

The test system of the next experiment is H9c2 rat cardiomyoblasts. In words: ER stress protection assay: caspase 3/7 activation by tunicamycin. Format: cell-based. Conditions: H9c2 cells, 0.5 µg/ml tunicamycin, 24 hr. In a few lines:
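H9c2 cardiomyoblasts were seeded at 8,000 cells/well and grown 24 hr in DMEM with 10% FBS. Test compound or 1% DMSO vehicle was added, then 0.5 µg/ml tunicamycin 15 min later. After a further 24 hr, caspase 3/7 activity was read by luminescence. Background from cells without tunicamycin was subtracted, and values were normalised to vehicle-treated tunicamycin-exposed cells.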

The next experiment deals with perfused mouse heart. In words: Langendorff-perfused heart model of ischemia-reperfusion injury. As to conditions: 1.6 µM for 5 min at reperfusion. In a few lines:
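Mouse hearts were excised under tribromoethanol anaesthesia and perfused retrogradely at 4 ml/min in modified Krebs-Henseleit buffer with glucose, palmitate/BSA, lactate and pyruvate. After 20 min equilibration, hearts had 25 min global no-flow ischaemia and 60 min reperfusion. Test compound (1.6 µM) or 0.05% DMSO was infused for 5 min at reperfusion onset. Rate × developed pressure was normalised to pre-ischaemic baseline, infarct area was measured by TTC in 4–6 slices, and n = 6 per group.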

A value given as a limit tells only on which side of the number the result lay.

With `O=[N+]([O-])c1ccc(Oc2ccc(S(=O)(=O)NC3CCCCC3)cc2)cc1` [CN-POBS, N-cyclohexyl-4-(4-nitrophenoxy) benzenesulfonamide], the “concentrations with off-target effects” value in the experiment on site IQ is above 10 µM.
For the compound `C=C(C)[C@H]1Cc2c(ccc3c2O[C@@H]2COc4cc(OC)c(OC)cc4[C@@H]2C3=O)O1` [Rotenone, reference compound], in experiment [1] (plate control in screen), the “inhibition of the fluorescent signal (positive inhibitor of site IQ)” value was above 85%.
For orientation: IC50 means the concentration at which inhibition is half-maximal. As for `CC(=O)Nc1cccc(NC(=O)C(=O)NCCc2sc(-c3ccc(C)cc3)nc2C)c1` [S1QEL1.1], the IC50 in experiment [1] was found to be 70 nM. Further, the “suppression of tunicamycin-induced increase in mitotic marker phospho-histone H3” value in the experiment on intestinal stem cells is given as “up to 45%”. In addition, in the experiment with H9c2 rat cardiomyoblasts, the “caspase 3/7 activation by tunicamycin” value is “strongly attenuated caspase activation”. Besides, in the experiment on perfused mouse heart (25 min ischemia), the “post-ischemic recovery of cardiac function (rate × pressure product)” value was “significantly improved”. Moreover, the infarct size result in the experiment with perfused mouse heart (TTC staining) is “small but significant decrease”.
For the compound `CCCCC1CCC(C(=O)NCCS(=O)(=O)N2CCN(c3cccc(Cl)c3)CC2)CC1` (stereo not shown) [S1QEL2.2], the 50% inhibitory concentration (IC50) in experiment [1] came to 1500 nM. Further, the “suppression of tunicamycin-induced increase in mitotic marker phospho-histone H3” value in the experiment with intestinal stem cells is “up to 45%”. For the same compound, the “caspase 3/7 activation by tunicamycin” value in the experiment with H9c2 rat cardiomyoblasts is reported as “also did so at higher concentrations”.
